≈ marks a conversion by molar mass, not a printed value.
Experiments:
Nakaseomyces glabratus = experiment: Antifungal activity against Candida glabrata clinical isolate after 48 hrs by broth microdilution assay; assay type: functional
Procedure, shortened: (§1)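 Broth microdilution of DMSO stocks serially diluted in sterile water (4 to 0.0039 mg/mL). Yeasts grown on SDA at 37 °C for 24 h, suspended in double-strength PDB at 10⁵ spores/mL. Incubated at 37 °C for 48 h, then sprayed with 0.5% aqueous TTC. MIC = lowest concentration inhibiting visible growth. Ketoconazole reference.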

Candida albicans = experiment: Antifungal activity against Candida albicans ATCC 90028 after 48 hrs by broth microdilution assay; assay type: functional; conditions: ATCC 90028, 48 h; procedure, shortened: as §1
Candida tropicalis = experiment: Antifungal activity against Candida tropicalis NRLL Y 12968 after 48 hrs by broth microdilution assay; assay type: functional; conditions: NRLL Y 12968, 48 h; procedure, shortened: as §1
Pichia kudriavzevii = experiment: Antifungal activity against Candida krusei NRLL Y 7179 after 48 hrs by broth microdilution assay; assay type: functional; conditions: NRLL Y 7179, 48 h; procedure, shortened: as §1
[Candida] zeylanoides = Antifungal activity against Candida zeylanoides NRLL Y 1774 after 48 hrs by broth microdilution assay; assay type: functional; conditions: Dujonia zeylanoides, NRLL Y 1774, 48 h; procedure, shortened: as §1
Candida parapsilosis = experiment: Antifungal activity against Candida parapsilosis NRLL Y 12696 after 48 hrs by broth microdilution assay; assay type: functional; conditions: Lodderomyces parapsilosis, NRLL Y 12696, 48 h; procedure, shortened: as §1
Aspergillus flavus = experiment: Antifungal activity against Aspergillus flavus NRRL 980 after 72 hrs by broth microdilution assay; assay type: functional; conditions: NRRL 980, 72 h
Procedure, shortened: (§2)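 Compounds dissolved in DMSO, diluted in sterile distilled water from 4 to 0.0039 mg/mL. Molds grown on PDA at 25 °C for 5 days, suspended in double-strength PDB at 10⁵ spores/mL. Incubated at 25 °C for 72 h; mycelial growth read under stereo microscope. MIC = lowest concentration inhibiting visible growth. Ketoconazole reference.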

Aspergillus niger = experiment: Antifungal activity against Aspergillus niger ATCC 1094 after 72 hrs by broth microdilution assay; assay type: functional; conditions: ATCC 1094, 72 h; procedure, shortened: as §2
Aspergillus parasiticus = experiment: Antifungal activity against Aspergillus parasiticus NRRL 465 after 72 hrs by broth microdilution assay; assay type: functional; conditions: NRRL 465, 72 h; procedure, shortened: as §2
Fusarium solani = experiment: Antifungal activity against Fusarium solani NRRL 13414 after 72 hrs by broth microdilution assay; assay type: functional; conditions: NRRL 13414, 72 h; procedure, shortened: as §2
Salmonella typhimurium [1] = experiment: Mutagenicity in Salmonella typhimurium TA98 at 0.156 mg/ml after 48 hrs by AMES MPF assay in presence of Sprague-Dawley rat liver microsomal S9 fraction relative to baseline; assay type: toxicity, organism-based; conditions: salmonella enterica subsp. enterica serovar typhimurium
Procedure, shortened: (§3)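 Ames MPF fluctuation test with TA98/TA100. Overnight cultures (37 °C, 14–16 h) mixed with exposure medium; ±Aroclor-1254-induced rat liver S9 (final 4.5% v/v). Compounds in DMSO, 0.156–5 mg/mL. 90 min exposure at 37 °C, then indicator medium; 48 wells per concentration, 48 h at 37 °C, in triplicate. Yellow wells counted; fold induction over baseline (mean + 1 SD of zero-dose control).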

Salmonella typhimurium [2] = experiment: Mutagenicity in Salmonella typhimurium TA98 at 0.3125 mg/ml after 48 hrs by AMES MPF assay in presence of Sprague-Dawley rat liver microsomal S9 fraction relative to baseline; assay type: toxicity, organism-based; conditions: salmonella enterica subsp. enterica serovar typhimurium; procedure, shortened: as §3
Salmonella typhimurium [3] = experiment: Mutagenicity in Salmonella typhimurium TA98 at 0.625 mg/ml after 48 hrs by AMES MPF assay in presence of Sprague-Dawley rat liver microsomal S9 fraction relative to baseline; assay type: toxicity, organism-based; conditions: salmonella enterica subsp. enterica serovar typhimurium; procedure, shortened: as §3
Salmonella typhimurium [4] = experiment: Mutagenicity in Salmonella typhimurium TA98 at 1.25 mg/ml after 48 hrs by AMES MPF assay in presence of Sprague-Dawley rat liver microsomal S9 fraction relative to baseline; assay type: toxicity, organism-based; conditions: salmonella enterica subsp. enterica serovar typhimurium; procedure, shortened: as §3
Salmonella typhimurium [5] = experiment: Mutagenicity in Salmonella typhimurium TA98 at 2.5 mg/ml after 48 hrs by AMES MPF assay in presence of Sprague-Dawley rat liver microsomal S9 fraction relative to baseline; assay type: toxicity, organism-based; conditions: salmonella enterica subsp. enterica serovar typhimurium; procedure, shortened: as §3
Salmonella typhimurium [6] = experiment: Mutagenicity in Salmonella typhimurium TA98 at 5 mg/ml after 48 hrs by AMES MPF assay in presence of Sprague-Dawley rat liver microsomal S9 fraction relative to baseline; assay type: toxicity, organism-based; conditions: salmonella enterica subsp. enterica serovar typhimurium; procedure, shortened: as §3
Salmonella typhimurium [7] = experiment: Mutagenicity in Salmonella typhimurium TA98 at 0.156 mg/ml after 48 hrs by AMES MPF assay in absence of Sprague-Dawley rat liver microsomal S9 fraction relative to baseline; assay type: toxicity, organism-based; conditions: salmonella enterica subsp. enterica serovar typhimurium; procedure, shortened: as §3
Salmonella typhimurium [8] = experiment: Mutagenicity in Salmonella typhimurium TA98 at 0.3125 mg/ml after 48 hrs by AMES MPF assay in absence of Sprague-Dawley rat liver microsomal S9 fraction relative to baseline; assay type: toxicity, organism-based; conditions: salmonella enterica subsp. enterica serovar typhimurium; procedure, shortened: as §3
Salmonella typhimurium [9] = experiment: Mutagenicity in Salmonella typhimurium TA98 at 0.625 mg/ml after 48 hrs by AMES MPF assay in absence of Sprague-Dawley rat liver microsomal S9 fraction relative to baseline; assay type: toxicity, organism-based; conditions: salmonella enterica subsp. enterica serovar typhimurium; procedure, shortened: as §3
Salmonella typhimurium [10] = experiment: Mutagenicity in Salmonella typhimurium TA98 at 1.25 mg/ml after 48 hrs by AMES MPF assay in absence of Sprague-Dawley rat liver microsomal S9 fraction relative to baseline; assay type: toxicity, organism-based; conditions: salmonella enterica subsp. enterica serovar typhimurium; procedure, shortened: as §3
Salmonella typhimurium [11] = experiment: Mutagenicity in Salmonella typhimurium TA98 at 2.5 mg/ml after 48 hrs by AMES MPF assay in absence of Sprague-Dawley rat liver microsomal S9 fraction relative to baseline; assay type: toxicity, organism-based; conditions: salmonella enterica subsp. enterica serovar typhimurium; procedure, shortened: as §3
Salmonella typhimurium [12] = experiment: Mutagenicity in Salmonella typhimurium TA98 at 5 mg/ml after 48 hrs by AMES MPF assay in absence of Sprague-Dawley rat liver microsomal S9 fraction relative to baseline; assay type: toxicity, organism-based; conditions: salmonella enterica subsp. enterica serovar typhimurium; procedure, shortened: as §3
Salmonella typhimurium [13] = experiment: Mutagenicity in Salmonella typhimurium TA100 at 0.156 mg/ml after 48 hrs by AMES MPF assay in presence of Sprague-Dawley rat liver microsomal S9 fraction relative to baseline; assay type: toxicity, organism-based; conditions: salmonella enterica subsp. enterica serovar typhimurium; procedure, shortened: as §3
Salmonella typhimurium [14] = experiment: Mutagenicity in Salmonella typhimurium TA100 at 0.3125 mg/ml after 48 hrs by AMES MPF assay in presence of Sprague-Dawley rat liver microsomal S9 fraction relative to baseline; assay type: toxicity, organism-based; conditions: salmonella enterica subsp. enterica serovar typhimurium; procedure, shortened: as §3
Salmonella typhimurium [15] = experiment: Mutagenicity in Salmonella typhimurium TA100 at 0.625 mg/ml after 48 hrs by AMES MPF assay in presence of Sprague-Dawley rat liver microsomal S9 fraction relative to baseline; assay type: toxicity, organism-based; conditions: salmonella enterica subsp. enterica serovar typhimurium; procedure, shortened: as §3
Salmonella typhimurium [16] = experiment: Mutagenicity in Salmonella typhimurium TA100 at 1.25 mg/ml after 48 hrs by AMES MPF assay in presence of Sprague-Dawley rat liver microsomal S9 fraction relative to baseline; assay type: toxicity, organism-based; conditions: salmonella enterica subsp. enterica serovar typhimurium; procedure, shortened: as §3
Salmonella typhimurium [17] = experiment: Mutagenicity in Salmonella typhimurium TA100 at 2.5 mg/ml after 48 hrs by AMES MPF assay in presence of Sprague-Dawley rat liver microsomal S9 fraction relative to baseline; assay type: toxicity, organism-based; conditions: salmonella enterica subsp. enterica serovar typhimurium; procedure, shortened: as §3
Salmonella typhimurium [18] = experiment: Mutagenicity in Salmonella typhimurium TA100 at 5 mg/ml after 48 hrs by AMES MPF assay in presence of Sprague-Dawley rat liver microsomal S9 fraction relative to baseline; assay type: toxicity, organism-based; conditions: salmonella enterica subsp. enterica serovar typhimurium; procedure, shortened: as §3
Salmonella typhimurium [19] = experiment: Mutagenicity in Salmonella typhimurium TA100 at 0.156 mg/ml after 48 hrs by AMES MPF assay in absence of Sprague-Dawley rat liver microsomal S9 fraction relative to baseline; assay type: toxicity, organism-based; conditions: salmonella enterica subsp. enterica serovar typhimurium; procedure, shortened: as §3
Salmonella typhimurium [20] = experiment: Mutagenicity in Salmonella typhimurium TA100 at 0.3125 mg/ml after 48 hrs by AMES MPF assay in absence of Sprague-Dawley rat liver microsomal S9 fraction relative to baseline; assay type: toxicity, organism-based; conditions: salmonella enterica subsp. enterica serovar typhimurium; procedure, shortened: as §3
Salmonella typhimurium [21] = experiment: Mutagenicity in Salmonella typhimurium TA100 at 0.625 mg/ml after 48 hrs by AMES MPF assay in absence of Sprague-Dawley rat liver microsomal S9 fraction relative to baseline; assay type: toxicity, organism-based; conditions: salmonella enterica subsp. enterica serovar typhimurium; procedure, shortened: as §3
Salmonella typhimurium [22] = experiment: Mutagenicity in Salmonella typhimurium TA100 at 1.25 mg/ml after 48 hrs by AMES MPF assay in absence of Sprague-Dawley rat liver microsomal S9 fraction relative to baseline; assay type: toxicity, organism-based; conditions: salmonella enterica subsp. enterica serovar typhimurium; procedure, shortened: as §3
Salmonella typhimurium [23] = experiment: Mutagenicity in Salmonella typhimurium TA100 at 2.5 mg/ml after 48 hrs by AMES MPF assay in absence of Sprague-Dawley rat liver microsomal S9 fraction relative to baseline; assay type: toxicity, organism-based; conditions: salmonella enterica subsp. enterica serovar typhimurium; procedure, shortened: as §3
Salmonella typhimurium [24] = experiment: Mutagenicity in Salmonella typhimurium TA100 at 5 mg/ml after 48 hrs by AMES MPF assay in absence of Sprague-Dawley rat liver microsomal S9 fraction relative to baseline; assay type: toxicity, organism-based; conditions: salmonella enterica subsp. enterica serovar typhimurium; procedure, shortened: as §3
A549 = experiment: Antiproliferative activity against human A549 cells after 24 hrs by XTT assay; assay type: functional, cell-based; conditions: A549, 24 h
Procedure, shortened: (§4)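 A549 cells in RPMI and NIH/3T3 cells in DMEM, each with fetal calf serum, antibiotics and 7.5% NaHCO₃, at 37 °C, 5% CO₂. Seeded at 20,000 cells/well, 24 h, then compounds added in medium at 500–3.9 doses (final DMSO <0.1%) for 24 h. XTT read after 3 h at 480 nm (ref 680 nm). IC₅₀ by non-linear regression; triplicates; cisplatin control.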

[25] = Cytotoxicity against mouse NIH/3T3 cells after 24 hrs by XTT assay; assay type: cell-based; conditions: NIH3T3, 24 h; procedure, shortened: as §4

- MIC (Nakaseomyces glabratus): 125 mg/L (≈ 263 µM)
- MIC (Candida albicans): 250 mg/L (≈ 527 µM)
- MIC (Candida tropicalis): 250 mg/L (≈ 527 µM)
- MIC (Pichia kudriavzevii): 250 mg/L (≈ 527 µM)
- MIC ([Candida] zeylanoides): 250 mg/L (≈ 527 µM)
- MIC (Candida parapsilosis): 250 mg/L (≈ 527 µM)
- MIC (Aspergillus flavus): 125 mg/L (≈ 263 µM)
- MIC (Aspergillus niger): 250 mg/L (≈ 527 µM)
- MIC (Aspergillus parasiticus): 250 mg/L (≈ 527 µM)
- MIC (Fusarium solani): 250 mg/L (≈ 527 µM)
- IC50 (A549): 125 mg/L (≈ 263 µM)
Structure (SMILES): Fc1ccc(C2CC(c3ccc(Cl)s3)=NN2c2nc(-c3ccc(Cl)cc3)cs2)cc1 (stereo unspecified)
- fold change (FC) (Salmonella typhimurium [1]): 0.68
- fold change (FC) (Salmonella typhimurium [2]): 0.81
- fold change (FC) (Salmonella typhimurium [3]): 0.95
- fold change (FC) (Salmonella typhimurium [4]): 0.81
- fold change (FC) (Salmonella typhimurium [5]): 0.54
- fold change (FC) (Salmonella typhimurium [6]): 0.81
- fold change (FC) (Salmonella typhimurium [7]): 0
- fold change (FC) (Salmonella typhimurium [8]): 0
- fold change (FC) (Salmonella typhimurium [9]): 0
- fold change (FC) (Salmonella typhimurium [10]): 0.67
- fold change (FC) (Salmonella typhimurium [11]): 0.67
- fold change (FC) (Salmonella typhimurium [12]): 1
- fold change (FC) (Salmonella typhimurium [13]): 3.23
- fold change (FC) (Salmonella typhimurium [14]): 3.92
- fold change (FC) (Salmonella typhimurium [15]): 3.46
- fold change (FC) (Salmonella typhimurium [16]): 3.69
- fold change (FC) (Salmonella typhimurium [17]): 3
- fold change (FC) (Salmonella typhimurium [18]): 3.92
- fold change (FC) (Salmonella typhimurium [19]): 1.67
- fold change (FC) (Salmonella typhimurium [20]): 0.67
- fold change (FC) (Salmonella typhimurium [21]): 0.33
- fold change (FC) (Salmonella typhimurium [22]): 0.33
- fold change (FC) (Salmonella typhimurium [23]): 1
- fold change (FC) (Salmonella typhimurium [24]): 0.33
- IC50 [25]: > 500 mg/L

Reference: ChEMBL document CHEMBL3407339, “A novel series of thiazolyl-pyrazoline derivatives: synthesis and evaluation of antifungal activity, cytotoxicity and genotoxicity” (Eur J Med Chem, 2015)
